# Measured values reported in ChEMBL document CHEMBL4609993, “The architecture of hydrogen and sulfur σ-hole interactions explain differences in the inhibitory potency of C-β-d-glucopyranosyl thiazoles, imidazoles and an N-β-d glucopyranosyl tetrazole for human liver glycogen phosphorylase and offer new insights to structure-based design” (Bioorg Med Chem, 2020).
# Tests used:
# [1] = biological target: T1, Glycogen phosphorylase, liver form (Homo sapiens, UniProt P06737); experiment: Inhibition of human liver GPa using Glc-1-P as substrate incubated for 15 mins
# T1 sequence (P06737 whole entry): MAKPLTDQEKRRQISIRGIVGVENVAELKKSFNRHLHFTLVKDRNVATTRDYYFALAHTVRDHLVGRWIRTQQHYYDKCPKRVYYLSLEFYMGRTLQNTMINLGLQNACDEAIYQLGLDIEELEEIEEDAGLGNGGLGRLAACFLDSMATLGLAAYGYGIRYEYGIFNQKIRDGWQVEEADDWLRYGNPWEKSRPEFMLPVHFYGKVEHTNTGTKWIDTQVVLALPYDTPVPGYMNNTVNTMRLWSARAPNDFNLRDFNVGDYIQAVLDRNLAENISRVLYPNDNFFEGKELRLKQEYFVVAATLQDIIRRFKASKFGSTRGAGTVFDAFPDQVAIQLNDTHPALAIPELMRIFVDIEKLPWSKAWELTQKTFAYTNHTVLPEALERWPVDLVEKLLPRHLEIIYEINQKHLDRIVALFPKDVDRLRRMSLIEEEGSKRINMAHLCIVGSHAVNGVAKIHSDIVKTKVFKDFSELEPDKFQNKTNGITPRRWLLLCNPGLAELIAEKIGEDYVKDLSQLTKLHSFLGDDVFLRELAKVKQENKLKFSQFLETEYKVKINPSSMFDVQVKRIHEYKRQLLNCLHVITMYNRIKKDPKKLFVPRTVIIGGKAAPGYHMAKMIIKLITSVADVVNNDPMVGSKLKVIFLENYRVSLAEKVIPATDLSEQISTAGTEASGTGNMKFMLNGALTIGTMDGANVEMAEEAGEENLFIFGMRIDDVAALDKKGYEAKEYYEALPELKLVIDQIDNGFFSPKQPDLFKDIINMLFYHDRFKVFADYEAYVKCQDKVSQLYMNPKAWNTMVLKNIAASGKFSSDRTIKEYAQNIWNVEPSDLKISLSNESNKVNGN
# [2] = Inhibition of rabbit muscle GPa using Glc-1-P as substrate incubated for 15 mins; set-up: species or system Oryctolagus cuniculus
# [3] = Inhibition of rabbit muscle GPb using alpha-D-glucose-1-phosphate as substrate by Lineweaver-Burk plot analysis; set-up: species or system Oryctolagus cuniculus
# [4] = biological target: T2, Glycogen phosphorylase, liver form (Homo sapiens) (UniProt P06737); experiment: Inhibition of GP in human HepG2 cells assessed as reduction in GP activity at 500 uM incubated for 3 hrs by Bradford reagent based assay relative to control; assay type: cell-based
# T2 sequence (whole entry): T1 sequence (P06737 whole entry)
# Outline: (§1)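 HepG2 cells were seeded at 1.0×10^6 per 60 mm dish and attached for 16–18 h. Glycogen was loaded for 16–18 h with 10 nM dexamethasone, 25 mM glucose and 100 nM insulin. Cells were then exposed to inhibitor or vehicle for 3 h in 5 mM glucose plus 100 nM glucagon. Lysates were sonicated in Tris pH 7.5/Triton/PMSF and cleared at 12,000 g. GP activity (nmol/min/mg, Bradford protein) came from a linear fit of 5 time points.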
# HepG2 [5] = experiment: Cytotoxicity against human HepG2 cells assessed as reduction in cell viability at >200 uM incubated for 24 hrs by MTT assay; assay type: cell-based; details: hepg2, 24 h
# [6] = Cytotoxicity against human HepG2 cells assessed as reduction in cell viability at 200 and 300 uM incubated for 3 hrs by MTT assay; assay type: cell-based; details: read-out: INH
# [7] = biological target: T2, Glycogen phosphorylase, liver form (Homo sapiens); experiment: Inhibition of GP in human HepG2 cells assessed as reduction in GP activity at 335 uM incubated for 3 hrs by Bradford reagent based assay relative to control; assay type: cell-based; outline: as §1
# [8] = Inhibition of rabbit muscle GPb using Glc-1-P as substrate incubated for 15 mins; set-up: species or system Oryctolagus cuniculus
# Outline: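 Recombinant or rabbit muscle GP assayed by an earlier method. Initial velocities were taken from pseudo-first-order rate constants via the first-order rate equation. Ki came from non-linear regression with explicit weighting of apparent Km against inhibitor concentration, using 4–5 inhibitor levels per compound spanning 1–300 μM.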
# [9] = biological target: T2, Glycogen phosphorylase, liver form (Homo sapiens); experiment: Inhibition of GP in human HepG2 cells assessed as reduction in GP activity at 100 uM incubated for 3 hrs by Bradford reagent based assay relative to control; assay type: cell-based; outline: as §1
# HepG2 [10] = experiment: Cytotoxicity against human HepG2 cells assessed as reduction in cell viability at 100 uM measured after 3 and 24 hrs by MTT assay; assay type: cell-based; details: hepg2, 24 h
Ki [1] [µM],Ki [2] [µM],Ki [3] [µM],inhibition [4] [%],inhibition [7] [%],Ki [8] [µM],inhibition [9] [%],SMILES,Activity (HepG2 [5]),cytotoxicity at 3 h [6] [%],Activity (HepG2 [10])
180,157,–,–,–,–,–,OC[C@H]1O[C@@H](c2nc(-c3ccccc3)cs2)[C@H](O)[C@@H](O)[C@@H]1O,–,–,–
–,1.74,–,–,–,–,–,OC[C@H]1O[C@@H](c2nc(-c3ccccc3)n[nH]2)[C@H](O)[C@@H](O)[C@@H]1O,–,–,–
43.6,28,26.2,< 25,–,–,–,OC[C@H]1O[C@@H](c2csc(-c3ccc4ccccc4c3)n2)[C@H](O)[C@@H](O)[C@@H]1O,Toxic,< 10,–
25.9,17.7,68.6,60,50,–,–,OC[C@H]1O[C@@H](c2c[nH]c(-c3ccccc3)n2)[C@H](O)[C@@H](O)[C@@H]1O,Toxic,–,–
134,146,–,–,–,162,–,OC[C@H]1O[C@@H](n2nnc(-c3ccccc3)n2)[C@H](O)[C@@H](O)[C@@H]1O,–,–,–
3.2,1.6,4.58,–,–,–,60,OC[C@H]1O[C@@H](c2c[nH]c(-c3ccc4ccccc4c3)n2)[C@H](O)[C@@H](O)[C@@H]1O,–,–,Non-Toxic
172,75.6,326,–,–,–,–,OC[C@H]1O[C@@H](c2csc(-c3ccccc3)n2)[C@H](O)[C@@H](O)[C@@H]1O,–,–,–
78,69.1,–,–,–,–,–,OC[C@H]1O[C@@H](c2nc(-c3ccc4ccccc4c3)cs2)[C@H](O)[C@@H](O)[C@@H]1O,–,–,–
